Experimental data from ChEMBL document CHEMBL1240455, “Synthesis of 5-[alkoxy-(4-nitro-phenyl)-methyl]-uridines and study of their cytotoxic activity” (Eur J Med Chem, 2010).
pIC50: −log10 of the molar value. Converted amounts (≈) assume the structure as drawn.

Key:
[1] = Cytotoxicity against human CEM-DNR-B cells after 72 hrs by MTT assay; type: functional, cell-based
How it was run: (§1)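 Cells seeded at 2500–30,000 per well by cell type and pre-incubated 24 h at 37 °C, 5% CO2. Compounds dissolved in 10% DMSO, added as four-fold dilutions at time zero, tested in quadruplicate. Exposure 72 h at 37 °C, 5% CO2, 100% humidity. MTT then added for 1–4 h, formazan dissolved overnight at 37 °C, OD read at 540 nm. IC50 taken from dose-response curves relative to control wells.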

K562 [2] = assay: Cytotoxicity against human K562 cells after 72 hrs by MTT assay; type: functional, cell-based; how it was run: as §1
A549 = assay: Cytotoxicity against human A549 cells after 72 hrs by MTT assay; type: functional, cell-based; how it was run: as §1
K562 [3] = assay: Cytotoxicity against human paclitaxel-resistant K562 cells after 72 hrs by MTT assay; type: functional, cell-based; how it was run: as §1
CCRF-CEM [4] = assay: Cytotoxicity against human CEM cells after 72 hrs by MTT assay; type: functional, cell-based; how it was run: as §1
CCRF-CEM [5] = assay: Cell cycle arrest in human CEM cells assessed as accumulation at S phase using propidium iodide staining at IC50 concentration after 24 hrs by flow cytometry; type: functional
CCRF-CEM [6] = assay: Inhibition of RNA synthesis in human CEM cells assessed as BrU incorporation using propidium iodide staining at 5 times IC50 concentration after 24 hrs by flow cytometry; type: functional; set-up: scale not given: the % may be the effect or the level left
How it was run: (§2)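 RNA synthesis measured by flow cytometry of incorporated 5-bromouridine, detected with a cross-reacting anti-BrdU antibody. CEM cells exposed at 1× and 5× IC50 for 3, 6, 9 and 24 h and pulsed for 30 min at 37 °C before harvest. Fixed 15 min in 1% paraformaldehyde/0.05% NP-40 in PBS and stored at 4 °C at least overnight. Stained with primary and FITC secondary antibodies, 30 min each at room temperature.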

CCRF-CEM [7] = assay: Induction of apoptosis in human CEM cells using propidium iodide staining at 5 times IC50 concentration after 24 hrs by flow cytometry; type: functional
CCRF-CEM [8] = assay: Cell cycle arrest in human CEM cells assessed as accumulation at G2/M phase using propidium iodide staining at IC50 concentration after 24 hrs by flow cytometry; type: functional
CCRF-CEM [9] = assay: Inhibition of DNA synthesis in human CEM cells assessed as BrDU incorporation using propidium iodide staining at 5 times IC50 concentration after 24 hrs by flow cytometry; type: functional; set-up: scale not given: the % may be the effect or the level left
How it was run: (§3)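 CEM cells exposed at 1× and 5× IC50 for 3, 6, 9 and 24 h, then pulsed with BrdU for 30 min at 37 °C. Cells fixed overnight in ice-cold 70% ethanol and DNA denatured in 2 M HCl for 30 min. Neutralised with 0.1 M sodium borate, then stained with anti-BrdU antibody, FITC secondary, and propidium iodide/RNase. Read by flow cytometry at 488 nm.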

Enterococcus faecalis = assay: Antimicrobial activity against Enterococcus faecalis CCM 4224 after 24 hrs; type: functional; conditions: CCM 4224, 24 h
CCRF-CEM [10] = assay: Induction of mitotic arrest in human CEM cells assessed as pH3Ser10 positive cells at IC50 concentration after 24 hrs by flow cytometry; type: functional
CCRF-CEM [11] = assay: Cell cycle arrest in human CEM cells assessed as accumulation at G0/G1 phase using propidium iodide staining at IC50 concentration after 24 hrs by flow cytometry; type: functional
CCRF-CEM [12] = assay: Inhibition of DNA synthesis in human CEM cells assessed as BrDU incorporation using propidium iodide staining at IC50 concentration after 24 hrs by flow cytometry; type: functional; set-up: scale not given: the % may be the effect or the level left; how it was run: as §3
CCRF-CEM [13] = assay: Induction of apoptosis in human CEM cells using propidium iodide staining at IC50 concentration after 24 hrs by flow cytometry; type: functional
[14] = tested on: Staphylococcus haemolyticus; assay: Antimicrobial activity against Staphylococcus haemolyticus after 24 hrs; type: functional
How it was run: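 MIC taken as the lowest concentration preventing bacterial growth after 24 h incubation at 37 °C. Strains came from the Czech Collection of Microorganisms or from clinical isolates of hospital patients.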

Staphylococcus aureus [15] = assay: Antimicrobial activity against Staphylococcus aureus CCM 3953 after 24 hrs; type: functional; conditions: CCM 3953, 24 h
Staphylococcus aureus [16] = assay: Antimicrobial activity against methicillin-resistant Staphylococcus aureus after 24 hrs; type: functional
CCRF-CEM [17] = assay: Induction of mitotic arrest in human CEM cells assessed as pH3Ser10 positive cells at 5 times IC50 concentration after 24 hrs by flow cytometry; type: functional
CCRF-CEM [18] = assay: Inhibition of RNA synthesis in human CEM cells assessed as BrU incorporation using propidium iodide staining at IC50 concentration after 24 hrs by flow cytometry; type: functional; set-up: scale not given: the % may be the effect or the level left; how it was run: as §2
CCRF-CEM [19] = assay: Cell cycle arrest in human CEM cells assessed as accumulation at G2/M phase using propidium iodide staining at 5 times IC50 concentration after 24 hrs by flow cytometry; type: functional
How it was run: (§4)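 CEM T-lymphoblastic leukemia cells were exposed to compound at 1× and 5× IC50 over a 24 h interval. DNA content was measured by flow cytometry with a 488 nm laser.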

CCRF-CEM [20] = assay: Cell cycle arrest in human CEM cells assessed as accumulation at S phase using propidium iodide staining at 5 times IC50 concentration after 24 hrs by flow cytometry; type: functional; how it was run: as §4
CCRF-CEM [21] = assay: Cell cycle arrest in human CEM cells assessed as accumulation at G0/G1 phase using propidium iodide staining at 5 times IC50 concentration after 24 hrs by flow cytometry; type: functional; how it was run: as §4

Structure (SMILES) | pIC50 ([1]; Homo sapiens, 72 h) | pIC50 (K562 [2]; Homo sapiens, K562, 72 h) | pIC50 (A549; Homo sapiens, A549, 72 h) | pIC50 (K562 [3]; Homo sapiens, K562, 72 h) | pIC50 (CCRF-CEM [4]; Homo sapiens, CCRF-CEM, 72 h) | Activity (CCRF-CEM [5]) [%] | Activity (CCRF-CEM [6]) [%] | Activity (CCRF-CEM [7]) [%] | Activity (CCRF-CEM [8]) [%] | Activity (CCRF-CEM [9]) [%] | Activity (CCRF-CEM [10]) [%] | Activity (CCRF-CEM [11]) [%] | Activity (CCRF-CEM [12]) [%] | Activity (CCRF-CEM [13]) [%] | Activity (CCRF-CEM [17]) [%] | Activity (CCRF-CEM [18]) [%] | pIC50 [1] | pIC50 (K562 [2]; k562) | pIC50 (A549; a549) | pIC50 (CCRF-CEM [4]; ccrf-cem) | other results
CCCCCCOC(c1ccc([N+](=O)[O-])cc1)c1cn([C@@H]2O[C@H](CO)[C@@H](O)[C@H]2O)c(=O)[nH]c1=O (stereo in doubt; (+)-7f) | 3.88 | 4.23 | 3.92 | 3.85 | 4.40 | – | – | – | – | – | – | – | – | – | – | – | – | – | – | – | –
CCCCCCCCCOC(c1ccc([N+](=O)[O-])cc1)c1cn([C@@H]2O[C@H](CO)[C@@H](O)[C@H]2O)c(=O)[nH]c1=O (stereo in doubt; (+)-7i) | 4.49 | 4.96 | 4.64 | 4.84 | 5.10 | 47.81 | 0.8 | 83 | 11.25 | 2.95 | 1.66 | 40.95 | 52.17 | 4 | 0.25 | 60.22 | – | – | – | – | MIC (Enterococcus faecalis): 50 µM (≈ 26.1 µg/mL); MIC [14]: 100 µM (≈ 52.2 µg/mL); MIC (Staphylococcus aureus [15]): 50 µM (≈ 26.1 µg/mL); MIC (Staphylococcus aureus [16]): 50 µM (≈ 26.1 µg/mL)
CCCCCCCCOC(c1ccc([N+](=O)[O-])cc1)c1cn([C@@H]2O[C@H](CO)[C@@H](O)[C@H]2O)c(=O)[nH]c1=O (single isomer, unassigned; (+)) | 4.46 | 4.82 | 4.41 | 4.48 | 4.94 | 47.81 | 1.44 | 76 | 9.83 | 6.01 | 2.05 | 42.36 | 46.03 | 7 | 0.03 | 58.1 | – | – | – | – | MIC (Enterococcus faecalis): 200 µM (≈ 102 µg/mL); MIC [14]: 200 µM (≈ 102 µg/mL); MIC (Staphylococcus aureus [15]): 100 µM (≈ 50.8 µg/mL); MIC (Staphylococcus aureus [16]): 100 µM (≈ 50.8 µg/mL)
CCCCCCCCCOC(c1ccc([N+](=O)[O-])cc1)c1cn([C@@H]2O[C@H](CO)[C@@H](O)[C@H]2O)c(=O)[nH]c1=O (single isomer, unassigned; (-)) | – | – | – | – | – | 47.79 | 1.9 | – | 8.83 | 0.95 | 1.74 | 43.38 | 47.38 | – | 0.04 | 57.26 | 4.47 | 4.89 | 4.54 | 5.00 | pIC50 (K562 [3]; k562): 4.62
CCCCCCCOC(c1ccc([N+](=O)[O-])cc1)c1cn([C@@H]2O[C@H](CO)[C@@H](O)[C@H]2O)c(=O)[nH]c1=O (stereo in doubt; (-)-8g) | – | – | – | – | – | – | – | – | – | – | – | – | – | – | – | – | 4.02 | 4.44 | 4.16 | 4.54 | pIC50 (K562 [3]; k562): 4.28
CCCCCCOC(c1ccc([N+](=O)[O-])cc1)c1cn([C@@H]2O[C@H](CO)[C@@H](O)[C@H]2O)c(=O)[nH]c1=O (single isomer, unassigned; (-)) | – | – | – | – | – | – | – | – | – | – | – | – | – | – | – | – | 3.84 | 4.19 | 3.81 | 4.34 | pIC50 (K562 [3]; k562): 3.86
CCCCCCCCOC(c1ccc([N+](=O)[O-])cc1)c1cn([C@@H]2O[C@H](CO)[C@@H](O)[C@H]2O)c(=O)[nH]c1=O (stereo in doubt; (-)-8h) | – | – | – | – | – | 48.56 | 1.61 | 71 | 11.33 | 6.67 | 1.68 | 40.02 | 48.73 | 5 | 0.01 | 56.18 | 4.44 | 4.61 | 4.40 | 4.77 | pIC50 (K562 [3]; k562): 4.46
Nc1nc(F)nc2c1ncn2[C@@H]1O[C@H](CO)[C@@H](O)[C@@H]1O [FLUDARABINE] | 6.00 | 3.57 | 4.32 | 6.59 | 4.71 | 40.84 | 8.92 | 74.84 | 19.5 | 10.37 | 0.28 | 39.66 | 14.12 | 62.1 | 0.01 | 7.62 | – | – | – | – | Activity (CCRF-CEM [19]): 4.95%; Activity (CCRF-CEM [20]): 52.94%; Activity (CCRF-CEM [21]): 42.11%
Nc1nc2[nH]cnc2c(=S)[nH]1 [THIOGUANINE] | 5.02 | 5.81 | 5.55 | 5.41 | 5.53 | 49.39 | 48.93 | 18.69 | 7.19 | 19.82 | 1.21 | 43.42 | 35.32 | 11.27 | 0.43 | 45.84 | – | – | – | – | Activity (CCRF-CEM [19]): 9.95%; Activity (CCRF-CEM [20]): 46.47%; Activity (CCRF-CEM [21]): 43.58%
CCCCCCCOC(c1ccc([N+](=O)[O-])cc1)c1cn([C@@H]2O[C@H](CO)[C@@H](O)[C@H]2O)c(=O)[nH]c1=O (stereo in doubt; (+)7g) | 3.98 | 4.47 | 4.40 | 4.37 | – | – | – | – | – | – | – | – | – | – | – | – | – | – | – | 4.89 | –
